Source: PubChem
Neddyl block: inhibitors of cullin neddylation, primary screen, biochemical, TR-FRET, uHTS, NAE and Ubc12 | NEDD8-conjugating enzyme Ubc12 (Homo sapiens) + NEDD8-activating enzyme E1 regulatory … | AID 651699, 2012 | calls only at 25 µM | hit rate 0.58% among 360,000; in the data active means inhibition above about 36%
MT1-MMP act inh: blockers of MT1-MMP proenzyme processing, primary screen, HT1080 RFP-PRO-GFP cells, GFP/RFP fluorescence. GFP/RFP ratio fluorescence, overnight; percent of plate control window, DMSO zero. GFP/RFP ratio change, % at 20 µM. hit rate 0.061% among 360,000;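 active means GFP/RFP ratio change of at least 30% with cell ATP level not reduced by more than half and red fluorescence within 50% of control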
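Assay system: HT1080 cells carrying an RFP-PRO-GFP reporter | Dosing: Single dose of 20 µM compound, 1% DMSO final | Incubation: Cells overnight before dosing, compound overnight, 37 °C, 5% CO2 | Evaluation: GFP/RFP fluorescence ratio | Control set: DMSO and RFP-L50D-GFP cell wells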
DDE Tn7 FP inh: inhibitors of Tn7 peptide binding to fibrin DD(E), primary screen, biochemical, fluorescence polarization, human fibrin, Tn7 probe | AID 720508, 2013 | inhibition, % at 8.3 µM | Fibrinogen beta chain (Homo sapiens), P02675 | hit rate 0.13% among 370,000 | FP displacement of FITC-Tn7 peptide from fibrin DD(E); 0% = median of compound wells per plate;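 active means inhibition above the mean of compounds falling within the control limits plus 3 SD of them, cut at about 14% in these data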
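Assay system: Human fibrin DD(E) protein | Medium: Tris buffer with calcium and detergent, pH 7.8 | Reagent: 0.1 µM fluorescent Tn7 | Compound dosing: Single point at 8.3 µM | Times: 10 min preincubation, 3 h with tracer, room temperature | Detection: Fluorescence polarization of the labelled Tn7 tracer | Controls: Aha-Tn7 high control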
Tn6 DDE FP: inhibitors of Tn6 peptide binding to fibrin DD(E), primary screen, biochemical, fluorescence polarization, human fibrin, Tn6 probe; Fibrinogen beta chain (Homo sapiens), P02675; Fibrin DD(E) TRITC-Tn6 fluorescence polarization displacement; inhibition, % at 8.3 µM; hit rate 0.21% among 370,000;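 active means inhibition above a per-campaign cutoff: mean of compounds within control limits plus 3 SD, cut at about 15% in these data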
KLK7 zymogen act: proKLK7 zymogen activators, primary screen, biochemical, fluorescence intensity | Kallikrein-7 (Homo sapiens), P49862 | hit rate 0.9% among 370,000 | purified proKLK7, EDANS-DABCYL substrate fluorescence; 100% is mature enzyme control, 0% vehicle | activation, % at 7 µM;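 active means activation above the mean of all tested compounds plus 3 SD, computed per campaign excluding outliers beyond control limits, cut at about 13% in these data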
Target sequence (P49862 whole entry, looked up): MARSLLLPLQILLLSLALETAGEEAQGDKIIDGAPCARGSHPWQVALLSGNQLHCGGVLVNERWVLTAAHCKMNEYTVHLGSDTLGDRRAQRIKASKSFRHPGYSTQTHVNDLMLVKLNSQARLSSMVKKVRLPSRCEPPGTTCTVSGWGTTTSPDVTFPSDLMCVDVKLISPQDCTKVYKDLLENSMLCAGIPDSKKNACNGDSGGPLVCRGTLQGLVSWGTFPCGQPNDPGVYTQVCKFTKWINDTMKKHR
SKN-1 inh: suppressors of acrylamide-induced Pgst-4::GFP reporter in worms, primary screen, SKN-1 inhibitor project, whole organism, uHTS, GFP/RFP fluorescence ratio, strain VP596; AID 624304, 2012; hit rate 0.49% among 360,000; C. elegans VP596 Pgst-4::GFP/RFP ratio, 24 h; inhibition, % at 21.8 µM;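 active means interference check ratio from 0.5 to 1.5 plus GFP to RFP signal ratio inhibition reaching or exceeding a fixed threshold, cut at about 30% in these data, passing the limit was not always enough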
MT1-MMP conf: MT1-MMP activation inhibitors, hit retest, confirmation, single concentration, fluorescence, HT1080 RFP-PRO-GFP cells | shares compounds with MT1-MMP act inh | GFP and RFP fluorescence ratio, overnight | inhibition, % at 20 µM | hit rate 10% among 200;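 active means inhibition of at least 50% in the primary cell screen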
Neddyl conf: blockade of NEDD8 conjugation to cullin – biochemical, TR-FRET, single concentration, confirmation | TR-FRET cullin neddylation biochemical assay | AID 652217, 2013 | shares compounds with Neddyl block | calls only at 25 µM | hit rate 13% among 1,800; in the data active means inhibition above about 40%;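 further: neddylation substrate is the cullin 1 ring ligase complex with SKP2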
Each line names hits and unclear results; the compound was inactive in the other large screens (follow-up assays come after a bar, where shown). Only some compounds are listed: those with a hit (about 2.2% of all), similar ones and a draw of the others.

O=C(N/N=C/c1c(O)n(CCc2ccccc2)c(=O)[nH]c1=O)c1ccccc1	Neddyl block active | Neddyl conf inactive
CNC(=O)Oc1ccc(-c2cn3cc(Cl)ccc3n2)cc1	none
O=C1NC2C(=CC(O)C(O)C2O)c2cc3c(c(O)c21)OCO3 (configuration not stated)	SKN-1 inh 55
C=CCn1c(O)c(C(CC)=Nc2cc(OC)ccc2OC)c(=O)[nH]c1=O	none
CNC(=O)Oc1cccc(-c2cn3cc(OC(=O)NC)ccc3n2)c1	SKN-1 inh 50 (no result: MT1-MMP act inh)
C[C@]12CC[C@@H](O)C[C@@H]1CC[C@@H]1[C@@H]2CC[C@]2(C)C(=O)CC[C@@H]12	DDE Tn7 FP inh 16
COc1ccc2[nH]c3c(c2c1)CCNC3C (configuration not stated)	none
CC(C)(C)c1cc(C=C(C#N)C#N)cc(C(C)(C)C)c1O	SKN-1 inh 42
CC/C(=N\NC(=O)c1ccccc1)c1c(O)n(Cc2ccccc2)c(=O)[nH]c1=O	Neddyl block active | Neddyl conf inactive
COc1ccc(-n2c(O)c(C=Nc3c(C)n(C)n(-c4ccccc4)c3=O)c(=O)[nH]c2=O)cc1	Tn6 DDE FP 17
CCN1C(=O)NC(=O)/C(=C\c2ccc(N3CCOCC3)cc2OC)C1=O	none (no result: Neddyl block, MT1-MMP act inh, SKN-1 inh)
COC(=O)C1=C(c2cccc(C#N)c2)C[C@@H]2CC[C@H]1N2C(=O)NCc1cc(C)oc1C(F)(F)F	none
O=c1[nH]c(=S)n(C2CC2)c(O)c1/C=N/Nc1cccc2ccccc12	none
CC1=CC(O)C(O)C2(C)C1CC1OC(=O)C(O)C3C(C)C(O)C4(O)OCC13C42 (configuration not stated)	none (no result: DDE Tn7 FP inh, Tn6 DDE FP, KLK7 zymogen act)
Cc1nn(Cc2ccccc2)c(Cl)c1C(=O)OC(C)C(=O)Nc1ccc(F)cc1Cl (configuration not stated)	none
COC(=O)C1=C(c2ccc(OC)c(OC)c2)C[C@@H]2CC[C@H]1N2C(=O)N1CCCC1	MT1-MMP act inh 34 | MT1-MMP conf inactive
CC(=O)Nc1ccc(S(=O)(=O)N2Cc3cnnn3-c3ccccc3C2C#N)cc1 (configuration not stated)	none
COc1cccc(CN2CCNCC2)c1OC	none
C=C(C)[C@@]12OC3(c4ccccc4)O[C@@H]1C1[C@@H]4O[C@]4(CO)[C@@H](O)[C@]4(O)C(=O)C(C)=C[C@H]4[C@@]1(O3)[C@H](C)[C@H]2OC(=O)/C=C/C=C/c1ccccc1 (some centres not stated)	SKN-1 inh 70 (no result: DDE Tn7 FP inh, Tn6 DDE FP, KLK7 zymogen act)
O=C1NC(=S)NC(=O)C1=Cc1ccc(Br)s1	none
Cc1ccc(-c2cc(-c3ccc(C)cc3)[n+](-c3ccc(C(=O)[O-])cc3)c(-c3ccc(C)cc3)c2)cc1	Neddyl block active | Neddyl conf active
C=CCN1C(=O)C2(C(C(=O)OCC)=C(N)Oc3ccccc32)C2=C1CCCC2=O (configuration not stated)	SKN-1 inh 37
CN1C(=O)/C(=C\c2ccc(Br)s2)C(=O)NC1=S	SKN-1 inh 37 (no result: MT1-MMP act inh)
CCOC(=O)C1=C(N)OC2=C(C(=O)CCC2)[C@]12C(=O)N(CC(N)=O)c1ccccc12	none
COc1cc(C2SCC(=O)Nc3c2c(C)nn3-c2ccccc2)cc(OC)c1OC (configuration not stated)	none
Cc1cc(N(CCCl)CCCl)ccc1C=Cc1ccncn1	SKN-1 inh 42
COc1cc(N2CCOCC2)ccc1/C=C1\C(=O)NC(=O)N(C2CCCCC2)C1=O	SKN-1 inh 50
O=c1[nH]c(=S)n(C2CC2)c(O)c1/C=N/Nc1ccccc1	MT1-MMP act inh 61 | MT1-MMP conf inactive
COc1ccc(CN2CCCC(C(=O)c3cccc(Cl)c3)C2)cc1 (configuration not stated)	SKN-1 inh 43
COC(=O)C1=C(c2ccc(F)cc2OCc2ccccc2)C[C@@H]2CC[C@H]1N2C(=O)NC1CCN(Cc2ccccc2)CC1	none
Cc1nc2ccccc2c(=O)n1/N=C/c1cc(Br)cc(Br)c1O	Neddyl block active
O=C1NC2C(=CC(O)C(O)C2O)c2cc3c(cc21)OCO3 (configuration not stated)	SKN-1 inh 40
COc1cccc(-n2c(O)c(C=Nc3c(C)n(C)n(-c4ccccc4)c3=O)c(=O)[nH]c2=O)c1	none
Oc1ccc(/C=N/NP(=S)(c2ccccc2)c2ccccc2)cc1	SKN-1 inh 38
O=[N+]([O-])c1ccccc1CNCCc1ccc(F)cc1	none
Cc1nc2ccccc2c(=O)n1-c1ccc(Br)cn1	none
CN1C(=O)C(=Cc2sc(=O)n(-c3ccccc3)c2N2CCCCC2)C(=O)N(C)C1=O	SKN-1 inh 38
Cc1ccc(N2C(=O)NC(=O)/C(=C\c3cn(CC(=O)O)c4ccccc34)C2=O)cc1	none
CN1C(=O)NC(=O)/C(=C/c2ccc([N+](=O)[O-])s2)C1=O	none
O=C1NC2C(O)C(O)C(O)C(O)C2c2cc3c(c(O)c21)OCO3 (configuration not stated)	none
CCC(=NCC1CCCO1)c1c(O)n(Cc2ccccc2)c(=O)[nH]c1=O (configuration not stated)	none
Cn1cccc1/C=C1/C(=O)NC(=S)N(Cc2ccc(F)cc2)C1=O	MT1-MMP act inh 39 | MT1-MMP conf inactive
CCc1ccc2c(CN3CC=C(c4ccccc4)CC3)cc(=O)oc2c1	none
Cc1cc(C)c(NC2=NCCCS2)c(C)c1	none (no result: MT1-MMP act inh)
COc1ccc2[nH]cc(CCN(C)C)c2c1	none
Cc1ccc(-c2cc(-c3ccccc3)cc(-c3ccccc3)[n+]2-c2ccccc2)cc1	none
CCCCn1c(NS(=O)(=O)c2ccccc2)c(C(=O)OCC)c2nc3ccccc3nc21	none
